Like-named read-outs stand apart in the source and are kept apart here.
Experiments:
Format in all cases: cell-based, human
MDA-MB-231 = test: MTT cytotoxicity assay, MDA-MB-231
Method in brief: (§1)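 Cells grown in DMEM with 10 % FBS and 1 % antibiotics (100 U/ml penicillin), seeded at 1.0 × 10^4 cells/well and left 24 h at 37 °C, 5 % CO2. Medium replaced; test compound at 5, 10, 25 and 50 μM for 48 h. MTT (5 mg/mL solution) added for 4 h; formazan dissolved in DMSO; A570 read. Triplicates. % viability versus untreated cells; IC50 from dose–response analysis.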

MCF-7 = test: MTT cytotoxicity assay, MCF-7
Method in brief: as §1

MCF-10A = test: MTT cytotoxicity assay, normal breast cell line MCF-10A; conditions: read-out: IC50 Values MCF-10A, 48 h
Method in brief: as §1

[1] = Homo sapiens, MDA-MB-231, 48 h, read-out: IC50 Values MDA-MB-231, MTT, 48 h, ±SD
[2] = Homo sapiens, MCF7, 48 h, read-out: IC50 Values MCF-7, MTT, 48 h, ±SD

| Compound | IC50 (MDA-MB-231; read-out: IC50 Values MDA-MB-231, MTT, 48 h, ±SD) [µM] | IC50 (MCF-7; read-out: IC50 Values MCF-7, MTT, 48 h, ±SD) [µM] | IC50 (MCF-10A; MTT, normal breast cell line, ±SD) [µM] | IC50 (MDA-MB-231; [1]) [µM] | IC50 (MCF-7; [2]) [µM] | IC50 (MCF-10A; Homo sapiens, MCF-10A) [µM] |
| --- | --- | --- | --- | --- | --- | --- |
| N.N.[Cl][Pt][Cl] [Cisplatin, reference compound] | 27 ± 0.8 | 24.1 ± 0.8 | 64.6 ± 0.5 | – | – | – |
| Oc1ccccc1C=Nc1cccnc1NCc1ccccc1 [H2L^1, 2-((2-(benzylamino)pyridin-3-ylimino)methyl)phenol] | – | – | – | 75 ± 0.2 | 70.9 ± 0.4 | > 100 |
| Oc1ccc(Br)cc1C=Nc1cccnc1NCc1ccccc1 [H2L^2, 2-((2-(benzylamino)pyridin-3-ylimino)methyl)-4-bromophenol] | – | – | – | 81.6 ± 0.6 | 81.6 ± 0.6 | > 100 |
| Oc1ccc2ccccc2c1C=Nc1cccnc1NCc1ccccc1 [H2L^3, 1-((2-(benzylamino)pyridin-3-ylimino)methyl)naphthalen-2-ol] | – | – | – | 87.01 ± 0.3 | 112.4 ± 0.6 | > 100 |
| CCN(CC)c1ccc(C=Nc2cccnc2NCc2ccccc2)c(O)c1 [H2L^4, 2-((2-(benzylamino)pyridin-3-ylimino)methyl) −5-(diethylamino)phenol] | – | – | – | 81.1 ± 0.2 | 104.6 ± 0.2 | > 100 |
| Oc1ccc(Br)cc1C=Nc1cccnc1NC1CCCCC1 [H2L^5, 4-bromo-2-((2-(cyclohexylamino)pyridin-3-ylimino)methyl)phenol] | – | – | – | 82.2 ± 0.6 | 88.81 ± 0.81 | > 100 |
| CCN(CC)c1ccc(C=Nc2cccnc2NC2CCCCC2)c(O)c1 [H2L^6, 2-((2-(cyclohexylamino)pyridin-3-ylimino)methyl)-5-(diethylamino)phenol] | – | – | – | 96 ± 0.4 | 99.6 ± 0.41 | > 100 |
| Cc1ccccc1Nc1ncccc1N=Cc1cc(Br)ccc1O [H2L^7, 2-((2-(o-toluidino)pyridin-3-ylimino)methyl)-4-bromophenol] | – | – | – | 85.1 ± 0.4 | 88.3 ± 0.51 | > 100 |
| CCN(CC)c1ccc(C=Nc2cccnc2Nc2ccccc2C)c(O)c1 [H2L^8, 2-((2-(o-toluidino)pyridin-3-ylimino)methyl)-5-(diethylamino)phenol] | – | – | – | 83.6 ± 0.3 | 88.3 ± 0.3 | > 100 |
| O=[N+]([O-])c1cccnc1NCc1ccccc1 [compound 1, N-benzyl-3-nitropyridin-2-amine] | – | – | – | 110 ± 0.4 | 122 ± 0.8 | > 100 |
| O=[N+]([O-])c1cccnc1NC1CCCCC1 [compound 2, N-cyclohexyl-3-nitropyridin-2-amine] | – | – | – | 110.2 ± 0.3 | 118 ± 0.3 | > 100 |
| Cc1ccccc1Nc1ncccc1[N+](=O)[O-] [compound 3, 3-nitro-N-o-tolylpyridin-2-amine] | – | – | – | 112 ± 0.41 | 120 ± 0.3 | > 100 |
| Nc1cccnc1NCc1ccccc1 [compound 4, N^2-benzylpyridine-2,3-diamine] | – | – | – | 108 ± 0.2 | 109 ± 0.6 | > 100 |
| Nc1cccnc1NC1CCCCC1 [compound 5, N^2-cyclohexylpyridine-2,3-diamine] | – | – | – | 109 ± 0.8 | 112 ± 0.41 | > 100 |
| Cc1ccccc1Nc1ncccc1N [compound 6, N^2-o-tolylpyridine-2,3-diamine] | – | – | – | 108 ± 0.2 | 112 ± 0.2 | > 100 |

From paper PMC10764271 (Saudi Pharmaceutical Journal : SPJ, 2023)
